Results reported in article PMC5268740 (New journal of chemistry = Nouveau journal de chimie, 2016).
Values joined by “and” are separate entries in the source; they are usually repeats but may differ in a detail not shown here. Equal entries are not always repeated.

Columns and labels:
Type in all cases: physicochemical
[1] = Excited-state photophysical properties; conditions: for Φf (fluorescence quantum yield) / Φisc (intersystem crossing yield) / τS (lifetime of lowest singlet excited state) / kf^−1 / kic^−1 / kisc^−1 / Φic (internal conversion yield): room temperature; for kf^−1 / kic^−1 / kisc^−1: kx = Φx/τS; for Φic (internal conversion yield): Φic = 1 - Φf - Φisc
[2] = Fluorescence emission spectroscopy of bacteriochlorins; conditions: for Qy em / Qy em fwhm: room temperature
Outline: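 Absorption and fluorescence spectra were recorded at room temperature in DMF and in […] water (one analogue in DMSO). The Qy/B ratio is the ratio of integrated Qy to integrated B absorption intensity. The Stokes shift is the Qy fluorescence maximum minus the Qy absorption peak.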

[3] = Absorption spectroscopy of bacteriochlorins; conditions: for Bmax abs / IQy/IB / Qy abs / Qy abs fwhm / ∑Qy/∑B: room temperature; for bathochromic shift in the Qy band relative to that for B2: in DMF or water
[4] = Water solubility / aggregation by absorption versus concentration in water; conditions: neat deionized water, 1000-fold concentration range (∼200–700 µM to ∼0.20–0.70 µM)
Outline: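 Absorption spectra were taken in neat deionized water over a ~1000-fold concentration range (~200–700 µM to ~0.20–0.70 µM). Pathlength was changed reciprocally ([…]), and spectra were normalized at the Qy band. Concentration was calculated from absorbance in the 1-cm cuvette assuming ε(Qy) = 120,000 M−1cm−1.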

Row | Φf (fluorescence quantum yield) ([1]; DMF) | Φisc (intersystem crossing yield) ([1]; DMF) | τS (lifetime of lowest singlet excited state) ([1]; DMF) | kf^−1 ([1]; DMF) [ns] | kic^−1 ([1]; DMF) [ns] | kisc^−1 ([1]; DMF) [ns] | Φic (internal conversion yield) ([1]; DMF) | reduction of Φf in water vs DMF [1] [%] | Φf (fluorescence quantum yield) ([1]; water with 5% DMF as cosolvent) | Φisc (intersystem crossing yield) ([1]; water with 5% DMF as cosolvent) | τS (lifetime of lowest singlet excited state) ([1]; water with 5% DMF as cosolvent) | kf^−1 ([1]; water with 5% DMF as cosolvent) [ns] | kic^−1 ([1]; water with 5% DMF as cosolvent) [ns] | kisc^−1 ([1]; water with 5% DMF as cosolvent) [ns] | Φic (internal conversion yield) ([1]; water with 5% DMF as cosolvent) | Qy em ([2]; DMF) [nm] | Qy em fwhm ([2]; DMF) [nm] | Qy em ([2]; water with 5% DMF as cosolvent) [nm] | Qy em fwhm ([2]; water with 5% DMF as cosolvent) [nm] | Bmax abs ([3]; DMF) [nm] | Substance | further results
1 | 0.13 | 0.29 | 1.7 ns and 1.70 ns | 13 | 3 | 6 | 0.58 | 87 | 0.017 | 0.08 | 1.4 ns and 1.40 ns | 84 | 2 | 18 | 0.90 | 819 | 35 | 834 | 44 | 375 | 2,12-Bis[3,5-bis(3,6,9,12,15,18,21,24-octaoxahexacosanyl-26-amidomethyl)phenyl]-15^2-N-(3-carboxypropyl)-3-methoxycarbonyl-5-methoxy-8,8,18,18-tetramethylbacteriochlorin-13,15-dicarboimide [B5] | difference in kf between the two media (DMF and water) ([1]; DMF versus water): 6.5 fold; (Stokes) shift of Qy fluorescence maximum from Qy absorption peak ([2]; DMF): 11 nm; (Stokes) shift of Qy fluorescence maximum from Qy absorption peak ([2]; water): 15 nm; bathochromic shift of the Qy absorption band compared to B4 and II ([3]; DMF and water): ~50 nm; IQy/IB ([3]; DMF): 0.78; Qy abs ([3]; DMF): 808 nm; Qy abs fwhm ([3]; DMF): 32 nm; ∑Qy/∑B ([3]; DMF): 0.50; Bmax abs ([3]; water with 5% DMF as cosolvent): 376 nm; IQy/IB ([3]; water with 5% DMF as cosolvent): 0.50; Qy abs ([3]; water with 5% DMF as cosolvent): 819 nm; Qy abs fwhm ([3]; water with 5% DMF as cosolvent): 36 nm; ∑Qy/∑B ([3]; water with 5% DMF as cosolvent): 0.38; aggregation in water from absorption versus concentration [4]: obvious band broadening indicating some degree of aggregation
2 | 0.11 | 0.32 | 3.02 ns | 27 | 5 | 9 | 0.57 | 29 | 0.078 | 0.31 | 2.96 ns | 38 | 5 | 10 | 0.61 | 756 | 27 | 760 | 31 | 373 | 3,13-Dimethoxycarbonyl-2,12-bis[3,5-bis(3,6,9,12,15,18,21,24-octaoxahexacosanyl-26-amidomethyl)phenyl]-5-methoxy-8,8,18,18-tetramethylbacteriochlorin [II] | (Stokes) shift of Qy fluorescence maximum from Qy absorption peak ([2]; water): 8–9 nm; IQy/IB ([3]; DMF): 0.79; Qy abs ([3]; DMF): 750 nm; Qy abs fwhm ([3]; DMF): 24 nm; ∑Qy/∑B ([3]; DMF): 0.42; bathochromic shift in the Qy band relative to that for B2 [3]: ~25 nm; Bmax abs ([3]; water with 5% DMF as cosolvent): 369 nm; IQy/IB ([3]; water with 5% DMF as cosolvent): 0.75; Qy abs ([3]; water with 5% DMF as cosolvent): 751 nm; Qy abs fwhm ([3]; water with 5% DMF as cosolvent): 26 nm; ∑Qy/∑B ([3]; water with 5% DMF as cosolvent): 0.40
3 | 0.12 | 0.33 | 3.46 ns | 28 | 6 | 10 | 0.55 | 71 | 0.035 | 0.31 | 3.21 ns | 92 | 5 | 10 | 0.65 | 760 | 31 | 759 | 33 | 377 | 2,12-Bis[3,5-bis(11-methoxy-3,6,9-trioxaundecylamidomethyl)phenyl]-15-(7-carboxy-1-heptyl)-3,13-dimethoxycarbonyl-5-methoxy-8,8,18,18-tetramethylbacteriochlorin [B4] | IQy/IB ([3]; DMF): 0.63; Qy abs ([3]; DMF): 754 nm; Qy abs fwhm ([3]; DMF): 30 nm; ∑Qy/∑B ([3]; DMF): 0.55; bathochromic shift in the Qy band relative to that for B2 [3]: ~28 nm; Bmax abs ([3]; water with 5% DMF as cosolvent): 368 nm; IQy/IB ([3]; water with 5% DMF as cosolvent): 0.62; Qy abs ([3]; water with 5% DMF as cosolvent): 753 nm; Qy abs fwhm ([3]; water with 5% DMF as cosolvent): 32 nm; ∑Qy/∑B ([3]; water with 5% DMF as cosolvent): 0.52
4 | 0.21 | 0.47 | 3.27 ns | 15 | 10 | 7 | 0.32 | 38 | 0.13 | 0.45 | 3.39 ns | 27 | 8 | 8 | 0.42 | 748 | 27 | 750 | 28 | 375 | 15-[4-(3-Carboxyethyl)phenyl]-3,13-dimethoxycarbonyl-2,12-bis[3,5-bis(3,6,9,12,15,18,21,24-octaoxahexacosanyl-26-amidomethyl)phenyl]-5-methoxy-8,8,18,18-tetramethylbacteriochlorin [B3] | (Stokes) shift of Qy fluorescence maximum from Qy absorption peak ([2]; water): 8–9 nm; IQy/IB ([3]; DMF): 0.74; Qy abs ([3]; DMF): 741 nm; Qy abs fwhm ([3]; DMF): 23 nm; ∑Qy/∑B ([3]; DMF): 0.52; bathochromic shift in the Qy band relative to that for B2 [3]: ~16 nm; Bmax abs ([3]; water with 5% DMF as cosolvent): 374 nm; IQy/IB ([3]; water with 5% DMF as cosolvent): 0.81; Qy abs ([3]; water with 5% DMF as cosolvent): 742 nm; Qy abs fwhm ([3]; water with 5% DMF as cosolvent): 24 nm; ∑Qy/∑B ([3]; water with 5% DMF as cosolvent): 0.57
